# In ChEMBL document CHEMBL1149267, “The design and enzyme-bound crystal structure of indoline based peptidomimetic inhibitors of hepatitis C virus NS3 protease” (J Med Chem, 2004):
# Biological target: NS3 (Hepatitis C virus) (UniProt A3EZJ3)
# Assay: Inhibition of HCV NS3 protease at 100 uM
# Details: Hepacivirus hominis
# Chain of NS3 (Hepatitis C virus) (A3EZJ3 as listed by the source): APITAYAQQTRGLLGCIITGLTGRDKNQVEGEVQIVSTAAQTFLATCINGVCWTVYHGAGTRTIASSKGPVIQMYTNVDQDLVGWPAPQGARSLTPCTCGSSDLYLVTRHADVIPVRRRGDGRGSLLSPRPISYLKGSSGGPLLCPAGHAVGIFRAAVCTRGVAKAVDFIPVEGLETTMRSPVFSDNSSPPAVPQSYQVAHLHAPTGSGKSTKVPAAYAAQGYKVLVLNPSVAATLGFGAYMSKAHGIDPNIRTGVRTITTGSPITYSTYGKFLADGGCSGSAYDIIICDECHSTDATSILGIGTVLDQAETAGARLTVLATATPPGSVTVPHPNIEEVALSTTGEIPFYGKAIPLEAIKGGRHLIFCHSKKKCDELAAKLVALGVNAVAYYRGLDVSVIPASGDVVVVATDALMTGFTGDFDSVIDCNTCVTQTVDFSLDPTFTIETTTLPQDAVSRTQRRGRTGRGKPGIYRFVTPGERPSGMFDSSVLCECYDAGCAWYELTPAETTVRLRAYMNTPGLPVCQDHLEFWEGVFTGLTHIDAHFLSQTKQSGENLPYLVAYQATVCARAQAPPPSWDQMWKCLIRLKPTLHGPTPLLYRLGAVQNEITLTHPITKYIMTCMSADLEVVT
row,Compound,inhibition [%]
1,"CC(C)C[C@H](NC(=O)C1Cc2ccccc2N1)C(=O)NC(CC(F)F)C(=O)C(=O)O (single isomer, unassigned; diastereomer 1)",< 50
2,"CC(C)C[C@H](NC(=O)C1(C2CCCCC2)Cc2ccccc2N1)C(=O)NC(CC(F)F)C(=O)C(=O)O (single isomer, unassigned; diastereomer 2)",< 50
3,"CC(C)C[C@H](NC(=O)C1(CC2CCC2)Cc2ccccc2N1)C(=O)NC(CC(F)F)C(=O)C(=O)O (single isomer, unassigned; diastereomer 2)",< 50
4,"CC(C)C[C@H](NC(=O)C1Cc2ccc(OCC(=O)O)cc2N1)C(=O)NC(CC(F)F)C(=O)C(=O)O (single isomer, unassigned; diastereomer 3)",< 50
5,"CC(C)C[C@H](NC(=O)C1Cc2ccccc2N1)C(=O)NC(CC(F)F)C(=O)C(=O)O (single isomer, unassigned; diastereomer 3)",< 50
6,"CC(C)C[C@H](NC(=O)C1Cc2ccc(OCC(=O)O)cc2N1)C(=O)NC(CC(F)F)C(=O)C(=O)O (single isomer, unassigned; diastereomer 4)",< 50

# Biological target: NS3 (Hepatitis C virus, UniProt A3EZJ3)
# Assay: Inhibition of HCV NS3 protease
# Design: species or system Hepacivirus hominis
# Details: not given
# Summary of the method: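 IC50 taken after a 30 min preincubation of enzyme with inhibitor. Each value is the mean of 2 independent measurements, with standard deviations within 35% of the mean.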
# Chain of NS3 (A3EZJ3 whole entry): as the sequence (A3EZJ3 as listed by the source) above
row,Compound,IC50 [µM]
1,CC(C)C[C@H](NC(=O)C1(Cc2ccc(Cl)s2)Cc2ccccc2N1)C(=O)NC(CC(F)F)C(=O)C(=O)O (stereo partly specified),3.7
2,"CC(C)C[C@H](NC(=O)C1(C2CCCCC2)Cc2ccccc2N1)C(=O)NC(CC(F)F)C(=O)C(=O)O (single isomer, unassigned; diastereomer 1)",69
3,"CC(C)C[C@H](NC(=O)C1(CC2CCC2)Cc2ccccc2N1)C(=O)NC(CC(F)F)C(=O)C(=O)O (single isomer, unassigned; diastereomer 1)",34
4,"CC(C)C[C@H](NC(=O)C1(Cc2ccsc2C(=O)O)Cc2ccccc2N1)C(=O)NC(CC(F)F)C(=O)C(=O)O (single isomer, unassigned; diastereomer 1)",0.7
5,"CC(C)C[C@H](NC(=O)C1Cc2ccccc2N1)C(=O)NC(CC(F)F)C(=O)C(=O)O (single isomer, unassigned; diastereomer 2)",50
6,"CC(C)C[C@H](NC(=O)C1(Cc2ccsc2C(=O)O)Cc2ccccc2N1)C(=O)NC(CC(F)F)C(=O)C(=O)O (single isomer, unassigned; diastereomer 2)",27
7,"CC(C)C[C@H](NC(=O)C1Cc2ccc(OCC(=O)O)cc2N1)C(=O)NC(CC(F)F)C(=O)C(=O)O (single isomer, unassigned; diastereomer 2)",27
8,"CC(C)C[C@H](NC(=O)C1(Cc2ccsc2C(=O)O)Cc2ccccc2N1)C(=O)NC(CC(F)F)C(=O)C(=O)O (single isomer, unassigned; diastereomer 3)",38
9,"CC(C)C[C@H](NC(=O)C1(Cc2ccsc2C(=O)O)Cc2ccccc2N1)C(=O)NC(CC(F)F)C(=O)C(=O)O (single isomer, unassigned; diastereomer 4)",73
10,CC(C)C[C@H](NC(=O)C1Cc2ccc(OCC(=O)O)cc2N1)C(=O)NC(CC(F)F)C(=O)C(=O)O (stereo in doubt; 7m),10
